Results from ChEMBL document CHEMBL4311931, “Controlling cellular distribution of drugs with permeability modifying moieties” (Medchemcomm, 2019).
pEC50, pIC50, pKi: −log10 of the molar value.

Tests used:
[1] = target: T1, Beta-2 adrenergic receptor (Homo sapiens, UniProt P07550); assay: Displacement of [3H](-)CGP 12177 from human recombinant beta2 adrenoceptor after 120 mins by scintillation counting method relative to parent compound
Target sequence in this assay (P07550 whole entry, looked up): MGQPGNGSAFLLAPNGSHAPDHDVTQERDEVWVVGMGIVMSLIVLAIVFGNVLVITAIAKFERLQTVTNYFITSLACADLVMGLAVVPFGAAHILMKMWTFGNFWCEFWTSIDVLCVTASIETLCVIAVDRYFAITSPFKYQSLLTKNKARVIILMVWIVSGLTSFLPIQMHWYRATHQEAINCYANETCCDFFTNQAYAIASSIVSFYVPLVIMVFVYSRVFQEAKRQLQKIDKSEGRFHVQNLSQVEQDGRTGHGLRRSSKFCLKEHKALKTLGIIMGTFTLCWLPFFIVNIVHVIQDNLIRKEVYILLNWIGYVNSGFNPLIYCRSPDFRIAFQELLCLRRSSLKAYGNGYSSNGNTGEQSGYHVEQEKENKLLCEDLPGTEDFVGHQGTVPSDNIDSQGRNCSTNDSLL

[2] = target: T1, Beta-2 adrenergic receptor; assay: Displacement of [3H](-)CGP 12177 from human recombinant beta2 adrenoceptor after 120 mins by scintillation counting method
Target sequence in this assay (P07550 whole entry): as the sequence (P07550 whole entry, looked up) above

[3] = target: T1, Beta-2 adrenergic receptor; assay: Antagonist activity at human recombinant beta2 adrenoreceptor expressed in CHOK1 cells incubated for 30 mins by HTRF; format: cell-based
Target sequence in this assay (P07550 whole entry): as the sequence (P07550 whole entry, looked up) above

[4] = target: T1, Beta-2 adrenergic receptor; assay: Antagonist activity at human recombinant beta2 adrenoreceptor expressed in CHOK1 cells incubated for 30 mins by HTRF relative to parent compound; format: cell-based
Target sequence in this assay (P07550 whole entry, looked up): as above

[5] = target: T2, 5-hydroxytryptamine receptor 1A (Homo sapiens, UniProt P08908); assay: Antagonist activity at human 5HT1A expressed in BAF3 cells by fluorimetry analysis; format: cell-based
T2 sequence (P08908 whole entry): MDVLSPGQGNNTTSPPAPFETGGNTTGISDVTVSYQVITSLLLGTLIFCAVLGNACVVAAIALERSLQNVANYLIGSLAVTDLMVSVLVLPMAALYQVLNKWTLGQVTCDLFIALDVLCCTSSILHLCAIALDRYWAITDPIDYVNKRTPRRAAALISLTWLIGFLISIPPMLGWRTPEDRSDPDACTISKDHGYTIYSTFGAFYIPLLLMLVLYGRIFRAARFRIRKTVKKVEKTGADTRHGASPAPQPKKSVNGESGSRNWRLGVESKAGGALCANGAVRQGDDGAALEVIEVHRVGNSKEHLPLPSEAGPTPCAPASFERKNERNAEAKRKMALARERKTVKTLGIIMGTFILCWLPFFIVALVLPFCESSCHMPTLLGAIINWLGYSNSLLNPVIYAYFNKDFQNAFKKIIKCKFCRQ

[6] = target: T3, 5-hydroxytryptamine receptor 1A (Homo sapiens) (UniProt P08908); assay: Displacement of [3H]-OH-DPAT from human recombinant 5-HT1A receptor measured after 60 mins by scintillation counter method relative to parent compound
T3 sequence (whole entry): T2 sequence (P08908 whole entry)

[7] = target: T2, 5-hydroxytryptamine receptor 1A; assay: Displacement of [3H]-OH-DPAT from human recombinant 5-HT1A receptor measured after 60 mins by scintillation counter method
K562 = assay: Antiproliferative activity against human K562 cells assessed as reduction in cell viability by measuring ATP level incubated for 3 days by Celltiter-Glo assay; format: functional, cell-based; conditions: K562, 72 h
Method in brief: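 K562 cells grown in RPMI 1640 with 50 mM HEPES and 10% FBS at 37 °C in 5% CO2, then plated at 20 000 cells per well. Compounds were log-serially diluted in DMSO, then in RPMI, to final concentrations of 10 000 nM to 0.01 nM. Cells were exposed for 3 days, and total intracellular ATP was read by CellTiter-Glo. IC50 is the geometric mean of at least two duplicate runs.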

[8] = Permeability of compound in 5% DMSO after 7 hrs by PAMPA; format: ADME; conditions: read-out: permeability
DLD-1 [9] = assay: cells; conditions: Homo sapiens
DLD-1 [10] = assay: cells; conditions: Homo sapiens; remark: listed apart in the source
[11] = target: T4, Nicotinamide phosphoribosyltransferase (Homo sapiens, UniProt P43490); assay: Displacement of fluorescent labelled OG488 from human full length FLAG-tagged NAMPT (1 to 491 residues) expressed in HEK293-6E cells in absence of PRPP by TR-FRET assay; format: cell-based
[12] = target: T4, Nicotinamide phosphoribosyltransferase; assay: Displacement of fluorescent labelled OG488 from human full length FLAG-tagged NAMPT (1 to 491 residues) expressed in HEK293-6E cells in presence of PRPP by TR-FRET assay; format: cell-based
PC-3 = assay: Antiproliferative activity against human PC3 cells assessed as reduction in cell viability by Celltiter-Glo assay; format: functional, cell-based
Method in brief: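 PC3 cells from ATCC, authenticated by STR analysis. Viability was read by CellTiter-Glo, and cell EC50 is the geometric mean of at least two duplicate runs.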

T4 sequence (P43490 whole entry, the tested form may be a part): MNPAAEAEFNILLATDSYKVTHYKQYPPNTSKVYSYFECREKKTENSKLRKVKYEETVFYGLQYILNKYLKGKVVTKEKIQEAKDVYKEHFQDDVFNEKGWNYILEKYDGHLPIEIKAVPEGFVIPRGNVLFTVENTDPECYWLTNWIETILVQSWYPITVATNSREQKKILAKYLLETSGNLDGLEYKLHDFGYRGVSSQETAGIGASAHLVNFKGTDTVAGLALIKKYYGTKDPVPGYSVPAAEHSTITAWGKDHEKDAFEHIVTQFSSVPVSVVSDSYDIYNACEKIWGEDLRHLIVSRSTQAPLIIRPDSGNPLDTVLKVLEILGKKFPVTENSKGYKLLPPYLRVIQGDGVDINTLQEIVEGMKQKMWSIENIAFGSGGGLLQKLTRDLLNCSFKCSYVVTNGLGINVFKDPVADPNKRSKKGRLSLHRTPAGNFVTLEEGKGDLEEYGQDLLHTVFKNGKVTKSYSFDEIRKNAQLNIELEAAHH

Compound	fold change (FC) [1]	pKi [2]	pIC50 [3]	fold change (FC) [4]	pIC50 [5]	fold change (FC) [6]	pKi [7]	Papp at 7 h [8]	other results
C=CCc1ccccc1OCC(O)CNCCOCCOCCOCCOCCNC(=O)CCCCCC1(C)C(/C=C/C=C/C=C2/N(CCCS(=O)(=O)O)c3ccc(S(=O)(=O)O)cc3C2(C)C)=[N+](CCCS(=O)(=O)[O-])c2ccc(S(=O)(=O)O)cc21 (configuration not stated)	1090	6.26	6.30	151	< 6.00	132	5.54		
Cc1nc(Nc2ncc(C(=O)Nc3c(C)cccc3Cl)s2)cc(N2CCN(CCOCCOCCN)CC2)n1								0.056 ×10⁻⁶ cm/s	pIC50 (K562): 6.20
CC(C)NCC(O)COc1ccccc1CCCSCC(=O)NCCOCCOCCN (configuration not stated)	0.19	8.54	7.72	0.26	< 5.00	6.32	5.54		
C=CCc1ccccc1OCC(O)CNCCOCCOCCOCCOCCNC(=O)CS(=O)(=O)O (configuration not stated)	150	6.12	7.08	25.3	< 6.00	12.1	6.58		
O=C(O)C1C(C(=O)O)C(C(=O)NCCOCCOCC(=O)N2CCN(C(=O)c3cc(Cc4n[nH]c(=O)c5ccccc45)ccc3F)CC2)C1C(=O)O (configuration not stated)									pEC50 (DLD-1 [9]): < 4.00; pEC50 (DLD-1 [10]): 5.11
COC(=O)CSCCCc1ccccc1OCC(O)CNC(C)C (configuration not stated)	1	7.82	7.14	1	5.54	1	7.25	0.0436 ×10⁻⁶ cm/s	
O=C(c1cc(Cc2n[nH]c(=O)c3ccccc23)ccc1F)N1CCNCC1								0.081 ×10⁻⁶ cm/s	pEC50 (DLD-1 [9]): < 4.00; pEC50 (DLD-1 [10]): 6.70
Cc1nc(Nc2ncc(C(=O)Nc3c(C)cccc3Cl)s2)cc(N2CCN(CCOCCOCCNC(=O)CS(=O)(=O)O)CC2)n1								0.0274 ×10⁻⁶ cm/s	pIC50 (K562): 6.92
CC(C)NCC(O)COc1ccccc1CCCSCC(=O)NCCOCCOCCNC(=O)CCCCCC1(C)C(/C=C/C=C/C=C2/N(CCCS(=O)(=O)O)c3ccc(S(=O)(=O)O)cc3C2(C)C)=[N+](CCCS(=O)(=O)[O-])c2ccc(S(=O)(=O)O)cc21 (configuration not stated)	1.73	7.59	7.02	1.33	< 5.00	18.9	6.03		
NCc1cccc(C(=O)N2CCC(CCCCNC(=O)/C=C/c3cccnc3)CC2)c1								0.092 ×10⁻⁶ cm/s	pKi [11]: 7.26; pKi [12]: 8.96; pIC50 (PC-3): 7.52
CC(C)NCC(O)COc1ccccc1CCCSCC(=O)NCCOCCOCCNC(=O)C1C(C(=O)O)C(C(=O)O)C1C(=O)O (configuration not stated)	24.6	7.10	6.42	5.27	< 5.00	35.2	5.76		
C=CCc1ccccc1OCC(O)CNC(C)C (configuration not stated) [ALPRENOLOL]					6.20		7.67	10.9 ×10⁻⁶ cm/s	
NCCOCCOCC(=O)N1CCN(C(=O)c2cc(Cc3n[nH]c(=O)c4ccccc34)ccc2F)CC1								0.00119 ×10⁻⁶ cm/s	pEC50 (DLD-1 [9]): < 4.00; pEC50 (DLD-1 [10]): 6.22
Cc1nn(C)cc1-c1ccc2cc(CCN3CCC[C@H]3C)ccc2n1								1.13 ×10⁻⁶ cm/s	
O=C(/C=C/c1cccnc1)NCCCCC1CCN(C(=O)c2cccc(CNC(=O)COCCOCCNC(=O)CS(=O)(=O)O)c2)CC1									pKi [11]: 6.55; pKi [12]: 8.10; pIC50 (PC-3): 5.14
CC(C)NCC(O)COc1ccccc1CCCSCC(=O)NCCOCCOCCNC(=O)OC(C)(C)C (configuration not stated)	0.21	8.49	7.66	0.31	6.19	0.871	7.31	0.0189 ×10⁻⁶ cm/s	
C=CCc1ccccc1OCC(O)CNCCOCCOCCOCCOCCNC(=O)C1C(C(=O)O)C(C(=O)O)C1C(=O)O (configuration not stated)	1024	6.29	< 6.00	303	< 6.00	82.4	5.75	0.0012 ×10⁻⁶ cm/s	
O=C(/C=C/c1cccnc1)NCCCCC1CCN(C(=O)c2cccc(CNC(=O)COCCOCCNC(=O)C3C(C(=O)O)C(C(=O)O)C3C(=O)O)c2)CC1 (configuration not stated)									pKi [11]: 6.44; pKi [12]: 8.23; pIC50 (PC-3): 5.14

Compound	fold change (FC) [1]	pKi [2]	pIC50 [3]	fold change (FC) [4]	pIC50 [5]	fold change (FC) [6]	pKi [7]	Papp at 7 h [8]	other results
CC(C)(C)OC(=O)NCCOCCOCC(=O)N1CCN(C(=O)c2cc(Cc3n[nH]c(=O)c4ccccc34)ccc2F)CC1									pEC50 (DLD-1 [9]): < 4.00; pEC50 (DLD-1 [10]): 6.15
Cc1nc(Nc2ncc(C(=O)Nc3c(C)cccc3Cl)s2)cc(N2CCN(CCO)CC2)n1.O [DASATINIB]								1.49 ×10⁻⁶ cm/s	pIC50 (K562): 9.20
Cc1nc(Nc2ncc(C(=O)Nc3c(C)cccc3Cl)s2)cc(N2CCN(CCOCCOCCNC(=O)C3C(C(=O)O)C(C(=O)O)C3C(=O)O)CC2)n1 (configuration not stated)								0.0122 ×10⁻⁶ cm/s	pIC50 (K562): 6.74
O=C(/C=C/c1cccnc1)NCCCCC1CCN(C(=O)c2ccccc2)CC1 [DAPORINAD]								39.5 ×10⁻⁶ cm/s	pIC50 (PC-3): 8.22
Cc1nc(Nc2ncc(C(=O)Nc3c(C)cccc3Cl)s2)cc(N2CCN(CCOCCOCCNC(=O)CCCCCC3(C)C(/C=C/C=C/C=C4/N(CCCS(=O)(=O)O)c5ccc(S(=O)(=O)O)cc5C4(C)C)=[N+](CCCS(=O)(=O)[O-])c4ccc(S(=O)(=O)O)cc43)CC2)n1 (configuration not stated)									pIC50 (K562): 7.54
Cc1sc2c(c1C)C(c1ccc(Cl)cc1)=N[C@@H](CC(=O)OC(C)(C)C)c1nnc(C)n1-2								2.24 ×10⁻⁶ cm/s	
Cc1nc(Nc2ncc(C(=O)Nc3c(C)cccc3Cl)s2)cc(N2CCN(CCOCCOCCNC(=O)OC(C)(C)C)CC2)n1								0.0065 ×10⁻⁶ cm/s	pIC50 (K562): 8.79
O=C(CS(=O)(=O)O)NCCOCCOCC(=O)N1CCN(C(=O)c2cc(Cc3n[nH]c(=O)c4ccccc34)ccc2F)CC1									pEC50 (DLD-1 [9]): 4.28; pEC50 (DLD-1 [10]): 5.96
CC(C)NCC(O)COc1ccccc1CCCSCC(=O)NCCOCCOCCNC(=O)CS(=O)(=O)O (configuration not stated)	1.09	7.79	7.07	1.19	< 5.00	15.1	5.75		
NCCOCCOCC(=O)NCc1cccc(C(=O)N2CCC(CCCCNC(=O)/C=C/c3cccnc3)CC2)c1								0.016 ×10⁻⁶ cm/s	pKi [11]: 7.22; pKi [12]: 8.72; pIC50 (PC-3): 6.53
CC1(CCCCCC(=O)NCCOCCOCC(=O)N2CCN(C(=O)c3cc(Cc4n[nH]c(=O)c5ccccc45)ccc3F)CC2)C(/C=C/C=C/C=C2/N(CCCS(=O)(=O)O)c3ccc(S(=O)(=O)O)cc3C2(C)C)=[N+](CCCS(=O)(=O)[O-])c2ccc(S(=O)(=O)O)cc21 (configuration not stated)									pEC50 (DLD-1 [9]): 4.15; pEC50 (DLD-1 [10]): 6.22
O=C(c1cc(Cc2n[nH]c(=O)c3ccccc23)ccc1F)N1CCN(C(=O)C2CC2)CC1 [OLAPARIB]								3.37 ×10⁻⁶ cm/s	pEC50 (DLD-1 [9]): 4.72; pEC50 (DLD-1 [10]): 7.00
Cc1nc(Nc2ncc(C(=O)Nc3c(C)cccc3Cl)s2)cc(N2CCNCC2)n1								0.0371 ×10⁻⁶ cm/s	
CC1(CCCCCC(=O)NCCOCCOCC(=O)NCc2cccc(C(=O)N3CCC(CCCCNC(=O)/C=C/c4cccnc4)CC3)c2)C(/C=C/C=C/C=C2/N(CCCS(=O)(=O)O)c3ccc(S(=O)(=O)O)cc3C2(C)C)=[N+](CCCS(=O)(=O)[O-])c2ccc(S(=O)(=O)O)cc21 (configuration not stated)									pKi [11]: 6.85; pKi [12]: 8.89; pIC50 (PC-3): 6.71
C=CCc1ccccc1OCC(O)CNCCOCCOCCOCCOCCN (configuration not stated)	20.6	7.99	7.00	30.3	< 6.00	1.66	7.45		
C=CCc1ccccc1OCC(O)CNCCOCCOCCOCCOCCNC(=O)OC(C)(C)C (configuration not stated)	7.4	8.43	8.16	2.09	< 6.00	1.12	7.62		
CC(C)(C)OC(=O)NCCOCCOCC(=O)NCc1cccc(C(=O)N2CCC(CCCCNC(=O)/C=C/c3cccnc3)CC2)c1								1.2 ×10⁻⁶ cm/s	pKi [11]: 7.85; pKi [12]: 9.70; pIC50 (PC-3): 7.51
